UCH37 DUB inh: human UCH37 deubiquitinating enzyme inhibition | inhibition, % (no concentration beside the values) | AID 588478 | actives 0.33% (n = 330,000) | purified proteasome/UCH37, Ub-AMC cleavage fluorescence;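 active = mean inhibition over replicate wells above about 20%, limit read from the data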;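 note: 0% = compound-free wells with enzyme and 100% = wells lacking proteasome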
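Material: Human UCH37 enzyme supplied as purified proteasome complex | Schedule: 30 min compound-proteasome preincubation then 25 min substrate reaction, room temperature | Detection: AMC fluorescence from Ub-AMC cleavage, excitation 355 nm, emission 460 nm | Benchmarks: Wells without proteasome as full block, compound-free enzyme plus substrate as uninhibited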
Apaf-1 inh: blocks human Apaf-1 apoptosome activity. O14727. actives 0.71% (n = 330,000). inhibition, % at 20 µM. reconstituted apoptosome caspase-3 activity, DEVD-Rh110 fluorescence; active = inhibition of at least 40% at 20 µM;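 note: plate controls were DMSO wells for no effect and DEVD-CHO caspase inhibitor wells for full effect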
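System – cell-free apoptosome with Apaf-1, procaspase-3 and caspase-9 · Buffer or medium – pH 7.5 Hepes buffer with CHAPS, BSA, DTT · Also added – cytochrome c with DEVD-Rh110 · Times – 30 min compound preincubation, 50 min activation, room temperature · Technique – Rh110 fluorescence intensity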
MEKK3 PB1 HTS: MEKK3-MEK5 PB1 interaction, increase or decrease | Q99759 | binding response (% of control), % at 10 µM | bead-based flow cytometry, Alexa488-MEK5 binding to MEKK3; actives lie on both sides; 0 = blocked by unlabeled MEK5, 100 = vehicle | actives 1.4% (n = 290,000);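 active = binding response more than 3 SD above or below the average of its plate-row segment, actives on both sides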;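 note: Alexa488 bead fluorescence after subtracting the streptavidin-only scavenger bead signal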
Target sequence (Q99759 whole entry, looked up): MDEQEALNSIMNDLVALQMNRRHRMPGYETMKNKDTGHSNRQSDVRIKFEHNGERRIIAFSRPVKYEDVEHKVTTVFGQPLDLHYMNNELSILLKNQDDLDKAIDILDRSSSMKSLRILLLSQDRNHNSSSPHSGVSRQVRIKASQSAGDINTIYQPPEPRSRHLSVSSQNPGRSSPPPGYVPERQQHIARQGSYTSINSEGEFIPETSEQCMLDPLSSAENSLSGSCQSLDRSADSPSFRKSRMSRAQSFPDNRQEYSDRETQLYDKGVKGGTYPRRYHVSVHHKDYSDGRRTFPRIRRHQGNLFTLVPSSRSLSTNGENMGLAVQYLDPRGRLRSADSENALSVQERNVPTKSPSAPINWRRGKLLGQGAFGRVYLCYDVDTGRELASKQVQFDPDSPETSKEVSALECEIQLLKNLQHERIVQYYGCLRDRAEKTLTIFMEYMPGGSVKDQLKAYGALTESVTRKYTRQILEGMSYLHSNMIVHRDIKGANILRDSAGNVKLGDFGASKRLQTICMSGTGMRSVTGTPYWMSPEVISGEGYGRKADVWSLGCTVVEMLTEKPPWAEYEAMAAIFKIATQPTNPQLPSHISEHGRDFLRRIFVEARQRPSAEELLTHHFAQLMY
MEKK2wt PB1 HTS: raises or lowers MEK5 binding to wildtype human MEKK2 PB1 domain; Q9Y2U5; bead flow cytometry, Alexa488-MEK5 binding to MEKK2 WT; actives lie on both sides; binding response (% of control), % at 10 µM; actives 1.1% (n = 290,000); AID 1531; in the data active = binding response below about 67% or above about 130%
MEKK2 mut-MEK5: signal of MEK5 binding to mutant human MEKK2 PB1 domain. bead flow cytometry, Alexa488-MEK5 binding to MEKK2 mutant. percent response, % at 10 µM. actives 0.35% (n = 290,000); in the data active = percent response above about 24%, passing the limit was not always enough
UBC13 inh: inhibitors of human UBC13 polyubiquitin chain formation. P61088. actives 0.47% (n = 330,000). inhibition, % at 20 µM. TR-FRET; in the data active = inhibition above about 45%, passing the limit was not always enough
MEKK2wt confirm: raises or lowers MEK5 binding to wildtype human MEKK2, retest | shares compounds with MEKK3 PB1 HTS | bead flow cytometry, Alexa488-MEK5 binding to MEKK2 WT; actives lie on both sides | AID 1892 | actives 2.4% (n = 5,900) | binding response (% of control), % at 10 µM; in the data active = binding response below about 16% or above about 210%; inactive = in between
MEKK2mut confirm: signal of MEK5 binding to mutant human MEKK2, retest; shares compounds with MEKK3 PB1 HTS; bead flow cytometry, Alexa488-MEK5 binding to MEKK2 mutant; actives 2% (n = 5,900); percent response, % at 10 µM; AID 1893; in the data active = percent response mostly above about 71%, no sharp cut-off; inactive = mostly below about 38%;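 note: higher means compound restores mutant binding toward wildtype level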
MEKK3-MEK5 inh: MEKK3-MEK5 PB1 inhibition, single concentration confirmation. shares compounds with MEKK3 PB1 HTS. bead flow cytometry, Alexa488-MEK5 binding to MEKK3; active compounds read low. binding response (% of control), % at 10 µM. actives 1.8% (n = 5,900);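 active = binding response below 72% of control, or above a set upper limit, though filed actives all read lower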;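 note: 100% = DMSO only wells and 0% = binding blocked by excess unlabeled MEK5; lower values mean stronger disruption of MEK5 binding to MEKK3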
Numbers without * were called inactive; x = not tested or not shown; [ ] = dose if it differs, or a comment. Only some compounds are listed: those with a hit (about 3% of all), similar ones and a draw of the others.

SMILES	UCH37 DUB inh	Apaf-1 inh	MEKK3 PB1 HTS	MEKK2wt PB1 HTS	MEKK2 mut-MEK5	UBC13 inh	MEKK2wt confirm	MEKK2mut confirm	MEKK3-MEK5 inh
Cc1oc(C(C)(C)C)cc1C(=O)NC(Cc1ccccc1)C(=O)O (stereo not given)	3	-18	93	85	-9	16	x	x	x
O=C(CN1C(=O)/C(=C/c2cccc(Br)c2)SC1=S)N1CCCC1	4	19	153*	112	1	-7	100	0	97
O=C(CNc1cc(S(=O)(=O)N2CCCC2)ccc1OCC(F)(F)F)Nc1ccc(SC(F)F)cc1	2	-12	144*	115	1	6	90	-13	100
Cc1csc2sc(-c3ccnc(SCC(=O)NCc4ccccc4)n3)c(C)c12	x	6	130*	112	27	-11	103	-2	102
CCOC(=O)c1c(C)n(CCNC(C)=O)c2ccc(O)cc12	1	-14	101	101	4	9	x	x	x
O=C(O)c1ccc(N2C(=O)c3cccnc3C2=O)cc1	2	-9	98	97	-4	0	x	x	x
C=CCNC1=C(Cl)C(=O)c2ccccc2C1=O	15	40	71	69	-2	-305	x	x	x
O=C(COC(=O)C1CCC(=O)N1)Nc1ccccc1Br (stereo not given)	5	-8	128*	109	-2	0	102	-3	102
CC(=O)Nc1ccc(NC(=O)CSc2nnc(-c3ccco3)o2)cc1	3	9	129*	112	1	-7	95	-25	93
Cc1ccc(Cl)c(OC(=O)c2ccc(N3CCOCC3)c([N+](=O)[O-])c2)c1	5	2	137*	109	1	9	99	-2	104
C(=C\c1ccccc1)/CN1CCN(C(c2ccccc2)c2ccccc2)CC1	4	21	109	165*	14	24	162	24	103
C/C(N)=C(/C#N)C(=O)COC(=O)c1ccncc1	5	4	135*	113	6	-9	104	2	104
CC(C)Oc1cccc(C(=O)NC(=S)Nc2ccc(N3CCN(C)CC3)cc2)c1	3	20	24*[inhibitor]	48	-37	5	144	38	110
Cc1ccccc1C(=O)OCCN(C)Cc1ccccc1	2	-1	102	103	-2	10	x	x	x
COCCn1nnnc1C(c1ccc(OC)cc1)N1CCN(c2ccccc2F)CC1 (stereo not given)	4	6	122*	118	8	-2	112	3	102
O=[N+]([O-])c1ccc(Sc2nnnn2-c2ccccc2)c(Cl)c1	-1	1	100	97	0	-10	x	x	x
Cc1ccc(CCNC(=O)C2CCC(=O)N(Cc3ccccc3F)C2)o1 (stereo not given)	1	-3	103	104	8	-3	x	x	x
O=[N+]([O-])c1cccc(S(=O)(=O)c2ccc(NCCOCCO)c([N+](=O)[O-])c2)c1	3	-5	95	97	-1	-1	x	x	x
CCOC(=O)c1c(NC(C)=O)sc2c(O)c(Br)cc(Br)c12	9	x	132*	105	0	x	73	-15	76
CCOC(=O)C1CCN(C(=O)c2cc(S(=O)(=O)N3CCOCC3)c(Cl)cc2Cl)CC1	-6	1	82*[inhibitor]	92	-4	3	107	3	104
CN(Cc1ccccc1)CC(O)COc1ccc(CNCCc2cccnc2)cc1 (stereo not given)	4	-17	107	187*	63*	7	121	9	104
O=C1C(NS(=O)(=O)c2ccccc2)=C(N2CCN(c3ccc(F)cc3)CC2)C(=O)c2ccccc21	4	18	103	101	4	-56	x	x	x
O=C1/C(=C\c2cccs2)N=C(c2cccs2)N1Nc1ccccc1	8	6	84	64	-11	-8	x	x	x
CSc1nc2c(c(=O)[nH]1)C(c1ccccc1)C1=C(CC(C)(C)CC1=O)N2 (stereo not given)	x	6	131*	121	4	12	104	4	111
COc1ccc(NS(=O)(=O)c2cc(C(=O)N3CCN(C(C)=O)CC3)ccc2Cl)cc1	0	-2	71*[inhibitor]	77	-2	2	102	4	104
SMILES	UCH37 DUB inh	Apaf-1 inh	MEKK3 PB1 HTS	MEKK2wt PB1 HTS	MEKK2 mut-MEK5	UBC13 inh	MEKK2wt confirm	MEKK2mut confirm	MEKK3-MEK5 inh
COc1ccccc1CNC(=S)Nc1ccc2nc(N3CCN(C)CC3)cc(C)c2c1	-4	2	105	138*	22	26	141	9	101
COc1cc(/C=N/NC(=O)C2COc3ccccc3O2)ccc1O (stereo not given)	x	-24	102	96	-3	3	x	x	x
COc1cc2[nH]c3c(Cl)ncnc3c2cc1OC	5	9	71*[inhibitor]	94	1	27	108	14	103
O=C(N/N=C\c1ccc(-c2ccc([N+](=O)[O-])cc2)o1)c1ccc2c(c1)OCO2	x	-5	142*	108	2	-47	96	-1	99
Cc1sc(NC(=O)c2ccccc2)c(C(c2ccccn2)N2CCN(CCO)CC2)c1C (stereo not given)	3	-2	140*	111	0	11	1.0*[inhibitor]	-29	2.0*
Cc1cccc2c1-c1sc(C(=O)Nc3ccccc3N3CCN(C)CC3)cc1CO2	-22	8	103	162*	4	34	198	46	111
CCOc1ccc(CN2CCN(Cc3cccc4nonc34)CC2CCO)cc1 (stereo not given)	1	-20	104	117	19	4	x	x	x
COc1ccc(CNC(=O)C[C@H]2C[C@H](C(=O)N(C(C)C)C(C)C)[C@@]3(C)c4[nH]c5ccc(Cl)cc5c4CCN3C2=O)cc1OC	2	29	x	x	x	x	x	x	x
O=C(NN=Cc1ccoc1)c1ccccc1F	0	x	x	x	x	x	x	x	x
Cc1[nH]c2ccccc2c1/C=N/Nc1ccccc1[N+](=O)[O-]	x	29	67*[inhibitor]	92	6	-107	119	9	96
O=C(NNC(=O)C1CC2CCC1C2)c1sc2ccccc2c1Cl (stereo not given)	5	8	149*	108	0	7	105	3	102
CCNc1nc(NCC)n2c(SCC(=O)Nc3c(C)cccc3C)nnc2n1	-3	4	x	x	x	-3	x	x	x
